According to ChEMBL document CHEMBL5058577, “EUbOPEN Chemogenomics Library 2 (Multiplex)” (2022):

Test system: HEK-293T
Test: Multiplex assay against HEK293T
Type: toxicity, cell-based
Settings: human
Method in brief: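 Values for tubulin, mitochondrial-mass and membrane-permeability phenotypes are per cents of cells with healthy nuclei. These cells were identified by CellPathfinder machine-learning gating of live cells that had been stained at seeding with Hoechst33342, BioTracker Green Microtubule Cytoskeleton Dye, MitoTracker Red and Annexin V Alexa Fluor 680 and imaged on a CQ1 microscope at 37°C and 5% CO2 after compound addition. The gating first set Hoechst high-intensity objects apart from normal cells, then split normal cells into healthy, pyknosed or fragmented nuclei, and pyknosed cells into mitotic or apoptotic.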

[1] = 12 h, 1 µM, compound concentration 1 uM, replicate 1
[2] = 12 h, 1 µM, compound concentration 1 uM, replicate 2
[3] = 12 h, 10 µM, compound concentration 10 uM, replicate 1
[4] = 12 h, 10 µM, compound concentration 10 uM, replicate 2
[5] = 24 h, 1 µM, compound concentration 1 uM, replicate 1
[6] = 24 h, 1 µM, compound concentration 1 uM, replicate 2
[7] = 24 h, 10 µM, compound concentration 10 uM, replicate 1
[8] = 24 h, 10 µM, compound concentration 10 uM, replicate 2
[9] = 48 h, 1 µM, compound concentration 1 uM, replicate 1
[10] = 48 h, 1 µM, compound concentration 1 uM, replicate 2
[11] = 48 h, 10 µM, compound concentration 10 uM, replicate 1
[12] = 48 h, 10 µM, compound concentration 10 uM, replicate 2

SMILES: CN1CCC(C(=O)c2cccc(NC(=O)c3c(F)cc(F)cc3F)n2)CC1
- Population Apoptotic (%) [1]: 32%
- Population Fragmented Nuclei (%) [1]: 5%
- Population Healthy Nuclei (%) [1]: 82%
- Population Hoechst High Intensity Objects (%) [1]: 8%
- Population Membrane Permeable-Phenotype (%) [1]: 0%
- Population Mitochondria Different-Phenotype (%) [1]: 51%
- Population Mitotic Cells (%) [1]: 67%
- Population Normal (%) [1]: 91%
- Population Pyknosed Nuclei (%) [1]: 11%
- Population Tubulin-Different-Phenotype (%) [1]: 31%
- Total Cell Count [1]: 396
- Population Apoptotic (%) [2]: 52%
- Population Hoechst High Intensity Objects (%) [2]: 7%
- Population Mitochondria Different-Phenotype (%) [2]: 59%
- Population Mitotic Cells (%) [2]: 47%
- Population Normal (%) [2]: 92%
- Population Pyknosed Nuclei (%) [2]: 12%
- Population Tubulin-Different-Phenotype (%) [2]: 20%
- Total Cell Count [2]: 352
- Population Apoptotic (%) [3]: 52%
- Population Fragmented Nuclei (%) [3]: 6%
- Population Healthy Nuclei (%) [3]: 80%
- Population Hoechst High Intensity Objects (%) [3]: 8%
- Population Membrane Permeable-Phenotype (%) [3]: 1%
- Population Mitochondria Different-Phenotype (%) [3]: 55%
- Population Mitotic Cells (%) [3]: 47%
- Population Normal (%) [3]: 91%
- Population Pyknosed Nuclei (%) [3]: 12%
- Population Tubulin-Different-Phenotype (%) [3]: 50%
- Total Cell Count [3]: 445
- Population Apoptotic (%) [4]: 53%
- Population Hoechst High Intensity Objects (%) [4]: 10%
- Population Membrane Permeable-Phenotype (%) [4]: 0%
- Population Mitochondria Different-Phenotype (%) [4]: 77%
- Population Mitotic Cells (%) [4]: 46%
- Population Normal (%) [4]: 89%
- Population Pyknosed Nuclei (%) [4]: 13%
- Total Cell Count [4]: 401
- Population Apoptotic (%) [5]: 26%
- Population Fragmented Nuclei (%) [5]: 11%
- Population Healthy Nuclei (%) [5]: 74%
- Population Hoechst High Intensity Objects (%) [5]: 4%
- Population Membrane Permeable-Phenotype (%) [5]: 0%
- Population Mitochondria Different-Phenotype (%) [5]: 30%
- Population Mitotic Cells (%) [5]: 73%
- Population Normal (%) [5]: 95%
- Population Pyknosed Nuclei (%) [5]: 13%
- Population Tubulin-Different-Phenotype (%) [5]: 20%
- Total Cell Count [5]: 504
- Population Apoptotic (%) [6]: 42%
- Population Fragmented Nuclei (%) [6]: 8%
- Population Healthy Nuclei (%) [6]: 83%
- Population Hoechst High Intensity Objects (%) [6]: 3%
- Population Mitochondria Different-Phenotype (%) [6]: 39%
- Population Mitotic Cells (%) [6]: 57%
- Population Normal (%) [6]: 96%
- Population Pyknosed Nuclei (%) [6]: 7%
- Population Tubulin-Different-Phenotype (%) [6]: 17%
- Total Cell Count [6]: 478
- Population Apoptotic (%) [7]: 25%
- Population Fragmented Nuclei (%) [7]: 10%
- Population Healthy Nuclei (%) [7]: 76%
- Population Hoechst High Intensity Objects (%) [7]: 6%
- Population Membrane Permeable-Phenotype (%) [7]: 0%
- Population Mitochondria Different-Phenotype (%) [7]: 48%
- Population Mitotic Cells (%) [7]: 75%
- Population Normal (%) [7]: 93%
- Population Pyknosed Nuclei (%) [7]: 13%
- Population Tubulin-Different-Phenotype (%) [7]: 41%
- Total Cell Count [7]: 583
- Population Apoptotic (%) [8]: 52%
- Population Fragmented Nuclei (%) [8]: 8%
- Population Healthy Nuclei (%) [8]: 81%
- Population Hoechst High Intensity Objects (%) [8]: 8%
- Population Mitochondria Different-Phenotype (%) [8]: 64%
- Population Mitotic Cells (%) [8]: 47%
- Population Normal (%) [8]: 91%
- Population Pyknosed Nuclei (%) [8]: 9%
- Population Tubulin-Different-Phenotype (%) [8]: 34%
- Total Cell Count [8]: 467
- Population Apoptotic (%) [9]: 22%
- Population Fragmented Nuclei (%) [9]: 11%
- Population Healthy Nuclei (%) [9]: 80%
- Population Hoechst High Intensity Objects (%) [9]: 3%
- Population Membrane Permeable-Phenotype (%) [9]: 1%
- Population Mitochondria Different-Phenotype (%) [9]: 19%
- Population Mitotic Cells (%) [9]: 77%
- Population Normal (%) [9]: 96%
- Population Pyknosed Nuclei (%) [9]: 7%
- Population Tubulin-Different-Phenotype (%) [9]: 12%
- Total Cell Count [9]: 884
- Population Apoptotic (%) [10]: 34%
- Population Fragmented Nuclei (%) [10]: 9%
- Population Healthy Nuclei (%) [10]: 84%
- Population Mitochondria Different-Phenotype (%) [10]: 24%
- Population Mitotic Cells (%) [10]: 65%
- Population Pyknosed Nuclei (%) [10]: 5%
- Population Tubulin-Different-Phenotype (%) [10]: 10%
- Total Cell Count [10]: 692
- Population Apoptotic (%) [11]: 30%
- Population Fragmented Nuclei (%) [11]: 13%
- Population Healthy Nuclei (%) [11]: 79%
- Population Hoechst High Intensity Objects (%) [11]: 4%
- Population Membrane Permeable-Phenotype (%) [11]: 0%
- Population Mitochondria Different-Phenotype (%) [11]: 35%
- Population Mitotic Cells (%) [11]: 69%
- Population Normal (%) [11]: 95%
- Population Pyknosed Nuclei (%) [11]: 7%
- Population Tubulin-Different-Phenotype (%) [11]: 23%
- Total Cell Count [11]: 803
- Population Apoptotic (%) [12]: 28%
- Population Fragmented Nuclei (%) [12]: 10%
- Population Healthy Nuclei (%) [12]: 81%
- Population Hoechst High Intensity Objects (%) [12]: 7%
- Population Mitochondria Different-Phenotype (%) [12]: 42%
- Population Mitotic Cells (%) [12]: 71%
- Population Normal (%) [12]: 92%
- Population Tubulin-Different-Phenotype (%) [12]: 25%
- Total Cell Count [12]: 671
